pIC50: −log10 of the molar value.
Species on record: Rattus norvegicus
Assay: Compound tested to inhibit (LPO) lipid peroxidation was determined in rat brain microsomes
Format: functional
In short: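 Rat brain microsomes; lipid peroxidation induced by Fe2+. Antioxidant activity read as reduction of malondialdehyde formed from unsaturated fatty acid peroxidation.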

Structure (SMILES): Cc1cc(C(C)(C)C)c(O)c(C(C)(C)C)c1 [BUTYLATED HYDROXYTOLUENE]
- pIC50: 4.52

Structure (SMILES): CC1=NN(c2ccccc2)C(=O)C1 [EDARAVONE]
- pIC50: 4.49

From ChEMBL document CHEMBL1146686, “Phenolic thiazoles as novel orally-active neuroprotective agents” (Bioorg Med Chem Lett, 2004)
